Results pooled from the literature.
Lines come from different studies, so protocols differ.
Read-out: cell growth or viability

| SMILES | cell line | test | setting | IC50 |
| --- | --- | --- | --- | --- |
| C/C(=N\CCNCCNCC/N=C(\C)c1c(O)c2ccccc2oc1=O)c1c(O)c2ccccc2oc1=O | BEAS-2B | MTT | 48 h | 4.11 µM |
| c1ccc(Cn2nc(-c3nc(-c4ccccc4)n[nH]3)c3ccccc32)cc1 | human Fibroblast | – | 48 h | 72.6 µM |
| Cc1nc2ccc(-c3ccc(F)cc3)cc2c(O)c1C(=O)O | MDA-MB-468 | MTT | 48 h | ≥ 100 µM |
| FC(F)(F)c1ccc(-c2noc(-c3nn(Cc4ccc(Cl)cc4Cl)c4ccccc34)n2)cc1 | human Fibroblast | – | 48 h | 130 µM |
| Cc1nc2ccc(-c3ccc(F)c(F)c3)cc2c(O)c1C(=O)O | MDA-MB-468 | MTT | 48 h | ≥ 100 µM |
| CC(=O)ON=C1C=CC(=C(C#N)c2ccccc2)C=C1 | human Fibroblast | MTT | 24 h | 25.9 µg/mL |
| Cc1nc2ccc(-c3ccc(F)cc3F)cc2c(O)c1C(=O)O | MDA-MB-468 | MTT | 48 h | ≥ 100 µM |
| C/C(=N\C(=N)/N=C(\C)c1c(O)c2ccccc2oc1=O)c1c(O)c2ccccc2oc1=O | BEAS-2B | MTT | 48 h | 44.5 µM |
| Fc1ccc2c(-c3nnc(Cc4ccccc4)s3)nn(Cc3ccc(Cl)cc3Cl)c2c1 | human Fibroblast | – | 48 h | 191 µM |
| C/C(=N\c1nc(N)nc(/N=C(\C)c2c(O)c3ccccc3oc2=O)n1)c1c(O)c2ccccc2oc1=O | BEAS-2B | MTT | 48 h | 64.3 µM |
| Cc1sc2c(c1C)C(c1ccc(Cl)cc1)=N[C@@H](CC(=O)NCCCCNC(=O)COc1cccc3c1C(=O)N(C1CCC(=O)NC1=O)C3=O)c1nnc(C)n1-2 (stereo partly drawn) | KATO III | CCK-8 | 72 h | > 10 µM |
| Cc1ccc(Cn2nc(-c3ccc(CO)o3)c3ccccc32)cc1 | RBE | ATP luminescence | – | 1.7 µM |
| c1ccc2c(c1)ncn2Cn1cncn1 | BEAS-2B | MTT | 24 h | 264 µM |
| OCc1ccc(-c2nn(Cc3ccccc3)c3ncccc23)o1 | RBE | ATP luminescence | – | 15.5 µM |
| C/C(=N\CCNCC/N=C(\C)c1c(O)c2ccccc2oc1=O)c1c(O)c2ccccc2oc1=O | BEAS-2B | MTT | 48 h | 13.3 µM |
| CCOC(=O)c1c(C)nc2ccc(-c3ccc(F)c(F)c3)cc2c1O | MDA-MB-468 | MTT | 48 h | 4 µM |
| OCc1ccc(N2CCc3cccc(F)c3C2)cc1Cl | RBE | ATP luminescence | – | < 0.2 µM |
| OC1CCN(c2ccc(/C=N/NC(=S)NCc3ccc(Cl)cc3)cc2)CC1 | BEAS-2B | MTT | 24 h | 13.4 µM |

| SMILES | cell line | test | setting | IC50 |
| --- | --- | --- | --- | --- |
| CN1CCC(NC2CCc3[nH]c4c(C(N)=O)ccc(-c5ccccc5Cl)c4c3C2)CC1 (stereo not drawn) | SGC-7901 | – | 96 h | 0.0172 µM |
| CNC(=O)c1cc(Oc2ccc(NC(=O)Nc3ccc(Cl)c(C(F)(F)F)c3)cc2)ccn1 | BEAS-2B | MTT | 24 h | 15.8 µM |
| Fc1ccc2c(-c3nnc(Cc4ccccc4)s3)nn(Cc3ccccc3)c2c1 | human Fibroblast | – | 48 h | 605 µM |
| CC(C)CNC(=S)N/N=C/c1ccc(N2CCC(O)CC2)cc1 | BEAS-2B | MTT | 24 h | 10.8 µM |
| Fc1ccc2c(-c3ncc(-c4ccccc4)o3)nn(Cc3ccccc3)c2c1 | human Fibroblast | – | 48 h | 198 µM |
| OCc1ccc(-c2nn(Cc3cccnc3)c3cccnc23)o1 | RBE | ATP luminescence | – | 5.01 µM |
| COc1cccc2c1C(=O)c1c(O)c3c(c(O)c1C2=O)C[C@@](O)(C(=O)CO)C[C@@H]3O[C@H]1C[C@H](N)[C@H](O)[C@H](C)O1 | SGC-7901 | – | 96 h | 0.256 µM |
| Fc1ccc2c(-c3nnc(Cc4ccccc4)[nH]3)nn(Cc3ccc(Cl)cc3Cl)c2c1 | human Fibroblast | – | 48 h | 584 µM |
| CCOC(=O)c1c(C)nc2ccc(-c3ccc(F)cc3F)cc2c1O | MDA-MB-468 | MTT | 48 h | 8 µM |
| COc1ccc(NC(=S)N/N=C/c2ccc(N3CCC(O)CC3)cc2)cc1 | BEAS-2B | MTT | 24 h | 17.5 µM |
| Cc1cnc(Cn2nc(-c3ccc(CO)o3)c3ccccc32)s1 | RBE | ATP luminescence | – | 1.05 µM |
| Cc1cccc(C)c1NC(=S)N/N=C/c1ccc(N2CCC(O)CC2)cc1 | BEAS-2B | MTT | 24 h | 12.7 µM |
| OCc1ccc(-c2nn(Cc3cccc(Cl)c3)c3ccccc23)o1 | RBE | ATP luminescence | – | 1.41 µM |
| O=C(O)c1nn(Cc2ccc(Cl)cc2Cl)c2ccccc12 | human Fibroblast | – | 48 h | 259 µM |
| COc1cccc(Cn2nc(-c3ccc(CO)o3)c3ccccc32)c1 | RBE | ATP luminescence | – | 0.468 µM |
| CC(=O)N1CCC(Nc2cc(C(=O)NC[C@H](O)CN3CCc4ccccc4C3)ncn2)CC1 | MDA-MB-435S | CCK-8 | 72 h | > 100 µM |
| CC(O)c1ccc(-c2nn(Cc3ccccc3)c3ccccc23)o1 (stereo not drawn) | RBE | ATP luminescence | – | 6.92 µM |
| COc1ccc2c(-c3ncc(-c4ccccc4)o3)nn(Cc3ccccc3)c2c1 | human Fibroblast | – | 48 h | 89.9 µM |
